Measured values pooled from the literature.
Compare with care: the assays were run in different laboratories.
AVPR2: Vasopressin V2 receptor (AVPR2, Homo sapiens, UniProt P30518)
HTR1E: 5-hydroxytryptamine receptor 1E (HTR1E, Homo sapiens, UniProt P28566)
Palmitoyl-protein thioesterase 1: Palmitoyl-protein thioesterase 1 (Homo sapiens, UniProt P50897)
APC: Adenomatous polyposis coli protein (APC, Homo sapiens, UniProt P25054)

`CN(C)c1ncnc2c1ncn2[C@@H]1O[C@H](CO)[C@@H](O)[C@H]1O` gave an EC50 of 4 µM (Adenosine receptor A3 (ADORA3, Homo sapiens, UniProt P0DMS8, L264A); G protein activation; agonist).
With `CC1=NN(/C(=N/c2nnc(C)s2)Nc2ccc(C)c(C)c2)C(c2ccc(F)cc2)S1` (stereo not drawn) the EC50 was > 50 µM (AVPR2; cAMP; positive allosteric modulator).
`Cc1ccc(Sc2ccccc2N2CCNCC2)c(C)c1` has an EC50 of 1.96 µM (HTR1E; G protein activation; agonist; BRET).
For `CO[C@H]1C[C@@H]2CC[C@@H](C)[C@@](O)(O2)C(=O)C(=O)N2CCCC[C@H]2C(=O)O[C@H]([C@H](C)C[C@@H]2CC[C@@H](OC(=O)C(C)(CO)CO)[C@H](OC)C2)CC(=O)[C@H](C)/C=C(\C)[C@@H](O)[C@@H](OC)C(=O)[C@H](C)C[C@H](C)/C=C/C=C/C=C/1C`, the Kd was ~5.28 µM (Ferroptosis suppressor protein 1 (AIFM2, Homo sapiens, UniProt Q9BRQ8); binding; ITC).
`COC(=O)[C@]12CCC(C)(C)C[C@H]1[C@H]1C(=O)C=C3[C@@]4(C)C=C(C#N)C(=O)C(C)(C)[C@@H]4CC[C@@]3(C)[C@]1(C)CC2` gave a Kd of 79 µM (Epidermal growth factor receptor (EGFR, Homo sapiens, UniProt P00533); binding; MST).
For `CCN(CC)Cc1cc(Nc2ccnc3cc(Cl)ccc23)ccc1O`, the Kd was 0.076 µM (Palmitoyl-protein thioesterase 1; binding; MST).
The Kd of `CSc1ncc(Br)c(C(=O)N[C@@H](CCC(=O)O)C(=O)N[C@@H](Cc2ccc3ccccc3c2)C(=O)N[C@@H](CC(C)C)C(=O)N[C@@H]2C[C@H]2c2ccccc2)n1` is reported as 0.23 µM (APC; binding; SPR).
For `O=C1c2ccccc2-n2c1nc1ccccc1c2=O`, the Kd was 30.1 µM (Glutathione S-transferase P (GSTP1, Homo sapiens, UniProt P09211); binding).
For `CSc1cccc(C(=O)N[C@@H](CCC(=O)O)C(=O)N[C@@H](Cc2ccc3ccccc3c2)C(=O)N[C@@H](CC(C)C)C(=O)NC2CC2c2ccccc2)c1` (stereo partly drawn), the IC50 was 52.5 µM (APC; ligand displacement; FP).
For `CN1CCN2c3ccccc3Cc3ccccc3C2C1` (stereo not drawn), the EC50 was 0.123 µM (HTR1E; G protein activation; agonist; BRET).
With `CCCCCCCC/C=C\CCCCCCCC(=O)O` the Kd was 0.24 µM (Myoglobin (MB, Homo sapiens, UniProt P02144); binding; absorbance).
`COc1ccc(CC2NCCc3c2[nH]c2ccc(C)cc32)c(Cl)c1OC` (stereo not drawn) gave an EC50 of 2.43 µM (HTR1E; G protein activation; agonist; BRET).
With `Cc1cc(C(=O)N[C@@H](CCC(=O)O)C(=O)N[C@@H](Cc2ccc3ccccc3c2)C(=O)N[C@@H](CC(C)C)C(=O)NC2CC2c2ccccc2)ccn1` (stereo partly drawn) the IC50 was 40.7 µM (APC; ligand displacement; FP).
With `CN1CCC(=C2c3ccccc3C=Cc3ccccc32)CC1` the EC50 was 2.04 µM (HTR1E; G protein activation; agonist; BRET).
`CCc1cccc(C(=O)N[C@@H](CCC(=O)O)C(=O)N[C@@H](Cc2ccc3ccccc3c2)C(=O)N[C@@H](CC(C)C)C(=O)NC2CC2c2ccccc2)c1` (stereo partly drawn) has an IC50 of 25.1 µM (APC; ligand displacement; FP).
`C=C[C@H]1C[N@@]2CC[C@H]1C[C@H]2[C@H](O)c1ccnc2ccc(OC)cc12` gave a Kd of 0.256 µM (Palmitoyl-protein thioesterase 1; binding; MST).
The EC50 of `CC1=NN(/C(=N\c2ccc(Br)cc2)Nc2nnc(C)s2)C(c2ccc(C)cc2)S1` (stereo not drawn) is reported as 17.6 µM (AVPR2; cAMP; positive allosteric modulator).
With `Cc1ccc(CNc2cccc3c2CN(C)N(C2CCC(=O)NC2=O)C3=O)cc1` (stereo not drawn) the DC50 was 0.97 µM (Cereblon/Casein kinase I alpha (CSNK1A1/CRBN, Homo sapiens, UniProt P48729+Q96SW2); protein level; degrader; luciferase).
`CC1=NN(/C(=N/c2nnc(C)s2)Nc2ccc(C)c(C)c2)C(c2ccc(C(C)(C)C)cc2)S1` (stereo not drawn) has an EC50 of > 50 µM (AVPR2; cAMP; positive allosteric modulator).
For `CN(C)CCCN1c2ccccc2Sc2ccc(Cl)cc21`, the EC50 was 2.08 µM (HTR1E; G protein activation; agonist; BRET).
The EC50 of `CC(C)=CCNc1ncnc2c1ncn2[C@@H]1O[C@H](CO)[C@@H](O)[C@H]1O` is reported as 0.08 µM (Adenosine receptor A3 (ADORA3, Homo sapiens, UniProt P0DMS8, I253Q); G protein activation; agonist).
With `CC1=NN(/C(=N/c2nnc(C)s2)Nc2ccc(C)c(C)c2)C(c2cccc(-c3ccccc3)c2)S1` (stereo not drawn) the EC50 was > 50 µM (AVPR2; cAMP; positive allosteric modulator).
With `CSc1nccc(C(=O)N[C@@H](CCC(=O)O)C(=O)N[C@@H](Cc2ccc3ccccc3c2)C(=O)N[C@@H](CC(C)C)C(=O)NC2CC2c2ccccc2)n1` (stereo partly drawn) the Kd was 0.62 µM (APC; binding; SPR).
`CN1CCC(=C2c3ccccc3Sc3ccccc32)CC1` has an EC50 of 0.33 µM (HTR1E; G protein activation; agonist; BRET).
`Cc1ccc(N/C(=N\c2nnc(C(C)(C)C)s2)N2N=C(C(C)(C)C)SC2c2cc(F)c(F)c(F)c2)cc1C` (stereo not drawn) has an EC50 of > 50 µM (AVPR2; cAMP; positive allosteric modulator).
The Ki of `N=C(N)NCCC[C@H](NC(=O)[C@@H](NC(=O)[C@H](Cc1cscn1)NC(=O)CCc1ccccc1)C1CCCCC1)C(=O)c1nc2ccccc2s1` is reported as ~0.005 µM (Transmembrane protease serine 6 (Homo sapiens, UniProt Q8IU80); cell-free assay).
For `C#Cc1cccc(C(=O)N[C@@H](CCC(=O)O)C(=O)N[C@@H](Cc2ccc3ccccc3c2)C(=O)N[C@@H](CC(C)C)C(=O)NC2CC2c2ccccc2)c1` (stereo partly drawn), the IC50 was 24 µM (APC; ligand displacement; FP).
For `CC1=NN(/C(=N\c2ccc(C(F)(F)F)cc2)Nc2nnc(C)s2)C(c2ccc(C)cc2)S1` (stereo not drawn), the EC50 was 16.6 µM (AVPR2; cAMP; positive allosteric modulator).
`CC(C)C[C@H](NC(=O)[C@H](Cc1ccc2ccccc2c1)NC(=O)[C@H](CCC(=O)O)NC(=O)c1ccncn1)C(=O)NC1CC1c1ccccc1` (stereo partly drawn) gave a Kd of 2.3 µM (APC; binding; SPR).
`CC1=NN(/C(=N/c2nnc(C)s2)Nc2ccc(C)c(C)c2)C(c2ccc(F)c(F)c2)S1` (stereo not drawn) gave an EC50 of > 50 µM (AVPR2; cAMP; positive allosteric modulator).
`CCCNC(=O)NS(=O)(=O)c1ccc(Cl)cc1` has a Kd of 0.201 µM (Palmitoyl-protein thioesterase 1; binding; MST).
The EC50 of `CN1CCc2cc(Cl)c(O)cc2[C@@H](c2ccccc2)C1` is reported as 3.9 µM (HTR1E; G protein activation; agonist; BRET).
`CC1=NN(/C(=N\c2ccc(C)cc2)Nc2nnc(C)s2)C(c2ccc(C)cc2)S1` (stereo not drawn) has an EC50 of 24.2 µM (AVPR2; cAMP; positive allosteric modulator).
